Results reported in ChEMBL document CHEMBL4130405, “Iridoid Glycosides from the Twigs of Sambucus williamsii var. coreana and Their Biological Activities” (J Nat Prod, 2017).

What was measured:
[1] = tested on: C6; test: Induction of NGF secretion in rat C6 cells at 20 uM after 24 hrs by ELISA relative to control; type: functional
How it was run: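 C6 glioma cells were seeded at 1 × 10^5 cells/well in DMEM with 10% FBS. After 24 h, cells were exposed to 20 μM compound in DMEM with 2% FBS for 24 h. NGF secreted into the conditioned medium was measured by ELISA as percent of untreated control (100%). 6-Shogaol served as positive control. Data are mean ± SD of three independent experiments in triplicate.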

[2] = Cytotoxicity against rat C6 cells assessed as cell viability at 20 uM after 24 hrs by MTT assay relative to control; type: cell-based; conditions: read-out: Activity
How it was run: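 C6 glioma cells were kept in DMEM with 10% FBS and seeded at 1 × 10^5 cells/well. After 24 h, cells were treated with 20 μM compound in DMEM with 2% FBS for 24 h. MTT reagent was added for 1 h at 37 °C, formazan dissolved in DMSO and absorbance read at 570 nm. Results are percent, mean ± SD of three independent experiments.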

[3] = tested on: BV-2; test: Antineuroinflammatory activity in mouse BV2 cells assessed as inhibition of LPS-induced nitric oxide production pretreated for 30 mins followed by LPS-stimulation after 24 hrs by Griess assay; type: functional, cell-based
How it was run: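 BV-2 microglia were pretreated with compound for 30 min, then stimulated with LPS (100 ng/mL) for 24 h. Nitrite in the supernatant was mixed with an equal volume of Griess reagent (1% sulfanilamide, 0.1% naphthylethylenediamine in 5% phosphoric acid) for 10 min and read at 570 nm. Values were quantified against a sodium nitrite standard curve. L-NMMA served as positive control. IC50 is the concentration giving 50% inhibition of NO production; three independent experiments.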

[4] = tested on: SK-MEL-2; test: Cytotoxicity against human SK-MEL-2 cells after 48 hrs by SRB assay; type: functional, cell-based; conditions: SK-MEL-2, 48 h
How it was run: (§1)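 Cells from ATCC were seeded and left 24 h at 37 °C under 5% CO2. Attached cells were then exposed for 48 h to serial dilutions of 30, 10, 3, 1, 0.3 and 0.1 μM. Cells were fixed with cold 10% TCA at 4 °C for 1 h and stained with 0.4% SRB for 30 min at room temperature. Dye was solubilized in 10 mM Tris base (pH 10.5) and absorbance read at 520 nm. Etoposide served as positive control. IC50 is the mean ± SD of three independent experiments.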

[5] = tested on: A549; test: Cytotoxicity against human A549 cells after 48 hrs by SRB assay; type: functional, cell-based; conditions: A549, 48 h; how it was run: as §1
[6] = tested on: SK-OV-3; test: Cytotoxicity against human SKOV3 cells after 48 hrs by SRB assay; type: functional, cell-based; conditions: SK-OV-3, 48 h; how it was run: as §1
[7] = tested on: BT-549; test: Cytotoxicity against human BT549 cells after 48 hrs by SRB assay; type: functional, cell-based; conditions: BT-549, 48 h; how it was run: as §1
[8] = Cytotoxicity against mouse BV2 cells assessed as cell viability at 20 uM by MTT assay relative to control; type: cell-based, BV-2; conditions: read-out: Activity
How it was run: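 Viability of LPS-activated BV-2 cells was measured after 24 h treatment with 20 μM compound. Read-out was MTT, expressed as percent. Values are means ± SD of three independent experiments.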

Row | Structure (SMILES) | IC50 [3] [µM] | Activity [1] [%] | viability at 24 h, 20 µM [2] [%] | IC50 [4] [µM] | IC50 [5] [µM] | IC50 [6] [µM] | IC50 [7] [µM] | viability at 20 µM [8] [%]
1 | CCCCC/C=C/C(=O)CCc1ccc(O)c(OC)c1 [SHOGAOL] | – | 146.3 | 98.8 | – | – | – | – | –
2 | C=C1[C@@H]2O[C@@H](OC)[C@@H]3[C@H](CC[C@H]13)O2 | 94.2 | 133.4 | 106 | > 10 | > 10 | > 10 | > 10 | 104
3 | CCC(C)C(=O)O[C@@H]1OC=C(CO[C@@H]2O[C@H](CO)[C@@H](O)[C@H](O)[C@H]2OC(=O)/C=C/c2ccc(O)cc2)[C@H]2CC[C@](O)(CO)[C@@H]12 (some centres not stated) | 1.25 to 1.3 | 145.4 | 101 | 1.4 | 3.8 | 1.9 | 1.3 | 136
4 | CNC(=N)NCCC[C@H](N)C(=O)O [TILARGININE] | 13.2 | – | – | – | – | – | – | 120
5 | COc1cc([C@@H]2c3cc4c(cc3[C@@H](O[C@@H]3O[C@@H]5CO[C@@H](C)O[C@H]5[C@H](O)[C@H]3O)[C@H]3COC(=O)[C@H]23)OCO4)cc(OC)c1O [ETOPOSIDE] | – | – | – | 0.2 | 1.1 | 2.9 | 1 | –
6 | CC(C)CC(=O)O[C@@H]1OC=C(CO[C@@H]2O[C@H](CO)[C@@H](O)[C@H](O)[C@H]2O)[C@H]2C[C@H](O)[C@](O)(CO)[C@@H]12 | 112 | 107.4 | 116 | > 10 | > 10 | > 10 | > 10 | 103
7 | C=C1[C@@H]2O[C@@H](OC)[C@@H]3[C@@H](O2)[C@@H](O)C[C@H]13 | 110 | 152.6 | 111 | > 10 | > 10 | > 10 | > 10 | 36

Now from value to molecule, other results behind:

Row | IC50 [3] [µM] | Structure (SMILES) | Activity [1] [%] | viability at 24 h, 20 µM [2] [%] | IC50 [4] [µM] | IC50 [5] [µM] | IC50 [6] [µM] | IC50 [7] [µM] | viability at 20 µM [8] [%]
8 | 0.9 to 0.95 | CC(C)CC(=O)O[C@@H]1OC=C(CO[C@@H]2O[C@H](CO)[C@@H](O)[C@H](O)[C@H]2OC(=O)/C=C\c2ccc(O)cc2)[C@H]2CC[C@](O)(CO)[C@@H]12 | 147 | 102 | 8.4 | > 10 | > 10 | 8.7 | 103
9 | 29.8 | CC(=O)OC[C@@]1(O)CC[C@@H]2C(CO[C@@H]3O[C@H](CO)[C@@H](O)[C@H](O)[C@H]3OC(=O)/C=C/c3ccc(O)cc3)=CO[C@@H](OC(=O)CC(C)C)[C@@H]21 | 158.7 | 120 | > 10 | > 10 | > 10 | > 10 | 143
10 | 45.5 | CC(C)CC(=O)O[C@@H]1OC=C(CO[C@@H]2O[C@H](CO)[C@@H](O)[C@H](O)[C@H]2OC(=O)/C=C/c2ccc(O)cc2)[C@H]2CC[C@](O)(CO)[C@@H]12 | 130.4 | 115 | > 10 | > 10 | > 10 | > 10 | 102
11 | 1.2 to 1.22 | CC(=O)OC[C@@]1(O)CC[C@@H]2C(CO[C@@H]3O[C@H](CO)[C@@H](O)[C@H](O)[C@H]3OC(=O)/C=C\c3ccc(O)cc3)=CO[C@@H](OC(=O)CC(C)C)[C@@H]21 | 134.1 | 104 | 5.2 | > 10 | 7.5 | 4 | 130
